The results in this text go back to ChEMBL document CHEMBL1158382 (Eur J Med Chem, 2009).

One series concerns Mus musculus. Description: Analgesic activity in Albino mouse assessed as inhibition of acetic acid-induced writhing at 300 umol/kg, po administered 1 hr before acetic acid challenge and measured 10 mins after acetic acid challenge. The class given is functional. In short, it runs like this:
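Mice of both sexes (18–23 g) dosed orally as a suspension in 5% Arabic gum in saline; vehicle controls got an equal volume. Acetic acid 0.6% (0.1 mL/10 g) given i.p. 1 h later. Constrictions per animal counted for 20 min, starting 10 min after the injection. Value is % inhibition of constrictions versus vehicle group, mean ± SEM, N = 8–10.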
(In writhing tests, fewer writhes than in controls are read as antinociception.)

For series [1], the system named is Rattus norvegicus. The series can be described thus: Gastrointestinal toxicity in Albino rat assessed ulcer index at 300 umol/kg, po. Particulars: in vivo.
The subject of series [2] is Rattus norvegicus. The series can be described thus: Antiinflammatory activity in Albino rat assessed as inhibition of carrageenan-induced paw edema at 300 umol/kg, po administered 1 hr before carrageenan challenge and measured 3 hrs after carrageenan challenge. A general note: In the carrageenan paw model, swelling and tenderness develop within hours.
Series [3] in a line: Ratio of IC50 for COX1 to IC50 for COX2.

With `CCCNC(=O)CC1=C(C)/C(=C/c2ccc(S(C)(=O)=O)cc2)c2ccc(F)cc21`, the inhibition in vivo – broadly, the relative decrease from the control value, in per cent – at 300 µmol/kg in the series on Mus musculus was 39%; in the series on Rattus norvegicus [2], 20%. Also, in the series on Rattus norvegicus [1], the UI is 1.4.
In the same order, the values of `CC1=C(CC(=O)Nc2ccccc2)c2cc(F)ccc2/C1=C\c1ccc(S(C)(=O)=O)cc1` are 19%, 12% and 0.
As to `CC1=C(CC(=O)O)c2cc(F)ccc2/C1=C\c1ccc([S+](C)[O-])cc1` (configuration not stated), the figures for the inhibition in vivo at 300 µmol/kg in the series on Mus musculus and with Rattus norvegicus [2] were 49% and 67%, respectively.
With `Cc1ccc(Cl)c(Nc2ccccc2C(=O)O)c1Cl`, the Ratio IC50 in series [3] came to 0.72.
`COc1ccc2c(c1)c(CC(=O)Nc1cccnc1)c(C)n2C(=O)c1ccc(Cl)cc1`: the Ratio IC50 in series [3] is 1300.
Same read-out and setting: with `Cc1ccc(Cl)c(Nc2ccccc2C(=O)NOCc2ccc([N+](=O)[O-])cc2)c1Cl` the figure was 273.
Regarding `CC1=C(CC(=O)O)c2cc(F)ccc2/C1=C\c1ccc(S(C)(=O)=O)cc1` [EXISULIND], the figures for the inhibition in vivo at 300 µmol/kg in the series on Mus musculus and in the series with Rattus norvegicus [2] were 34% and 48%, respectively.
In the case of `CNC(=O)CC1=C(C)/C(=C/c2ccc([S+](C)[O-])cc2)c2ccc(F)cc21` (configuration not stated), in the series with Mus musculus, the inhibition in vivo at 300 µmol/kg came to 6%.
`CC1=C(CC(=O)N2CCCCC2)c2cc(F)ccc2/C1=C\c1ccc(S(C)(=O)=O)cc1`: the inhibition in vivo at 300 µmol/kg in the series with Mus musculus stood at 36%; with Rattus norvegicus [2], 19%. The same compound displayed a UI in the series with Rattus norvegicus [1] of 0.
In the same order, the values of `CNC(=O)CC1=C(C)/C(=C/c2ccc(S(C)(=O)=O)cc2)c2ccc(F)cc21` are 43%, 35% and 0.
With `CCCCNC(=O)CC1=C(C)/C(=C/c2ccc(S(C)(=O)=O)cc2)c2ccc(F)cc21`, the inhibition in vivo at 300 µmol/kg in the series with Mus musculus was 35%; in the series with Rattus norvegicus [2], 7%. In the series with Rattus norvegicus [1], this compound had a UI of 2.
In the same order, the values of `CC1=C(CC(=O)N2CCSCC2)c2cc(F)ccc2/C1=C\c1ccc(S(C)(=O)=O)cc1` are 48%, 11% and 4.
For the compound `Cc1ccc(-c2cc(C(F)(F)F)nn2-c2ccc(S(N)(=O)=O)cc2)cc1` [CELECOXIB], the inhibition in vivo at 300 µmol/kg amounted to 56% with Mus musculus and 35% with Rattus norvegicus [2].
On to `CCNC(=O)CC1=C(C)/C(=C/c2ccc(S(C)(=O)=O)cc2)c2ccc(F)cc21`, for which the inhibition in vivo at 300 µmol/kg in the series with Mus musculus stood at 59%; in the series with Rattus norvegicus [2], 27%. Moreover, the UI in the series on Rattus norvegicus [1] is reported as 0.
`Cc1ccc(Cl)c(Nc2ccccc2C(=O)NCCOc2ccccc2)c1Cl`: in series [3], the Ratio IC50 came out at 440.
Take `COC(=O)CC1=C(C)/C(=C/c2ccc(S(C)(=O)=O)cc2)c2ccc(F)cc21`: the inhibition in vivo at 300 µmol/kg with Mus musculus is 21%; in the series with Rattus norvegicus [2], 15%. Besides, the UI in the series on Rattus norvegicus [1] is on record as 0.
For `CCN(CC)C(=O)CC1=C(C)/C(=C/c2ccc(S(C)(=O)=O)cc2)c2ccc(F)cc21`, in that order: 14%, 27% and 1.
Take `Cc1ccc(Cl)c(Nc2ccccc2C(=O)NCCCCl)c1Cl`: the Ratio IC50 in series [3] was 40.
As for `CC1=C(CC(=O)N2CCOCC2)c2cc(F)ccc2/C1=C\c1ccc(S(C)(=O)=O)cc1`, the inhibition in vivo at 300 µmol/kg was 22% in the series with Mus musculus and 4% in the series with Rattus norvegicus [2]. The UI with Rattus norvegicus [1] came to 0.
